In data set [1] the test system is Rattus norvegicus. The data set is described as follows: Antiinflammatory activity in Wistar albino rat assessed as inhibition of carrageenan-induced paw edema at 0.029 mmol/kg, po dosed 1 hr before carrageenan challenge measured 1 hr post carrageenan-induced inflammation. Format: functional. The gist of the method:
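Wistar albino rats of both sexes, 120–150 g, six per group, food withdrawn the day before. Given orally 0.029 mmol/kg in saline with a few drops of Tween 80, by stomach tube, 1 h before subplantar s.c. carrageenan (0.1 ml of 1%) into the right hind paw. Paw thickness measured at 1, 2, 3 and 4 h against baseline. % inhibition = 100 × (1 − Vt/Vc).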
In general terms: In the carrageenan paw model, swelling and tenderness develop within hours.

Data set [2] concerns Rattus norvegicus. Description: Gastrointestinal toxicity in Wistar albino rat assessed as incidence of stomach ulceration at 0.029 mmol/kg, po. In kind it is organism-based. The settings on record: in vivo. The gist of the method: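 Rats given single oral dose suspended in saline with few drops Tween 80 (groups of 6); killed under deep ether anaesthesia 5 h after treatment; stomach opened along greater curvature and examined for lesions or bleeding; ulceration expressed as number of rats affected per group.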

Data set [3] concerns Rattus norvegicus. Description: Gastrointestinal toxicity in Wistar albino rat assessed as incidence of stomach ulceration at 0.029 mmol/kg, po followed by another two compound doses in second and third days measured on fourth day post dose by acute ulcerogenicity study. Format: organism-based. The settings on record: in vivo. Summed up: (§1)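 Adult Wistar rats of both sexes, 120–150 g, groups of 6, fasted 20 h; oral dose suspended in 1% Tween (vehicle group 1% Tween); fasted 2 h, fed 2 h, fasted 20 h; further doses on days 2 and 3. Scored: % incidence/10, mean ulcers per rat, mean severity score; ulcer index = sum of the three.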

Data set [4] concerns Rattus norvegicus. The data set is described as follows: Gastrointestinal toxicity in Wistar albino rat assessed as stomach ulcer index at 0.029 mmol/kg, po followed by another two compound doses in second and third days measured on fourth day post dose by acute ulcerogenicity study. In kind it is organism-based. The settings on record: in vivo. Summed up: as §1
Data set [5] has as its system Rattus norvegicus. The data set is described as follows: Antiinflammatory activity in Wistar albino rat assessed as inhibition of carrageenan-induced paw edema at 0.029 mmol/kg, po dosed 1 hr before carrageenan challenge measured 2 hrs post carrageenan-induced inflammation.
Data set [6] relates to Rattus norvegicus. Description: Antiinflammatory activity in Wistar albino rat assessed as inhibition of carrageenan-induced paw edema at 0.029 mmol/kg, po dosed 1 hr before carrageenan challenge measured 3 hrs post carrageenan-induced inflammation.
In data set [7] the test system is Rattus norvegicus. Description: Antiinflammatory activity in Wistar albino rat assessed as inhibition of carrageenan-induced paw edema at 0.029 mmol/kg, po dosed 1 hr before carrageenan challenge measured 4 hrs post carrageenan-induced inflammation.
Data set [8] concerns Rattus norvegicus. Description: Antiinflammatory activity in Wistar albino rat assessed as inhibition of carrageenan-induced paw edema at 1 mg/kg, po dosed 1 hr before carrageenan challenge measured after carrageenan-induced inflammation. Format: functional. The gist of the method:
(§2)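 Rat carrageenan paw oedema, six animals per group. Oral doses of 1, 2, 4 and 6 mg/kg in saline/Tween 80 given 1 h before 0.1 ml of 1% carrageenan s.c. into the right hind paw. Oedema measured as thickness increase over baseline. % inhibition = 100 × (1 − Vt/Vc). IC50 derived from the dose–response and reported in mg/kg and µmol/kg.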

In data set [9] the test system is Rattus norvegicus. Description: Antiinflammatory activity in Wistar albino rat assessed as inhibition of carrageenan-induced paw edema at 2 mg/kg, po dosed 1 hr before carrageenan challenge measured after carrageenan-induced inflammation. In kind it is functional. Summed up:
as §2

Data set [10] deals with Rattus norvegicus. The data set is described as follows: Antiinflammatory activity in Wistar albino rat assessed as inhibition of carrageenan-induced paw edema at 4 mg/kg, po dosed 1 hr before carrageenan challenge measured after carrageenan-induced inflammation. Format: functional. The gist of the method:
as §2

The subject of data set [11] is Rattus norvegicus. Description: Antiinflammatory activity in Wistar albino rat assessed as inhibition of carrageenan-induced paw edema at 6 mg/kg, po dosed 1 hr before carrageenan challenge measured after carrageenan-induced inflammation. Format: functional. The gist of the method: as §2
Data set [12] deals with Rattus norvegicus. The data set is described as follows: Antiinflammatory activity in po dosed Wistar albino rat assessed as inhibition of carrageenan-induced paw edema dosed 1 hr before carrageenan challenge measured after carrageenan-induced inflammation. Format: functional, organism-based. The gist of the method:
as §2

The subject of data set [13] is Mus musculus. The data set is described as follows: Analgesic activity in Swiss albino mouse assessed as inhibition of acetic acid-induced writhing at 0.029 mmol/kg. po dosed 1 hr before acetic acid challenge and measured during 30 mins post acetic acid challenge. In kind it is functional. Summed up:
(§3)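 Swiss albino mice of either sex, 18–22 g, six per group. Oral suspension at 0.029 mmol/kg given 1 h before 0.3 ml of 1% acetic acid i.p. Contractions counted for 30 min, starting 5 min after injection. % protection = (n − n')/n × 100 against control writhing. Potency% = % inhibition of test / % inhibition of indomethacin × 100. Mean ± SEM, ANOVA with post hoc test.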
(In writhing tests, fewer writhes than in controls are read as antinociception.)

In data set [14] the test system is Mus musculus. Description: Analgesic activity in Swiss albino mouse assessed as inhibition of acetic acid-induced writhing at 0.029 mmol/kg. po dosed 1 hr before acetic acid challenge and measured during 30 mins post acetic acid challenge relative to indomethacin. Format: functional. The settings on record: read-out: INH. The gist of the method:
as §3

The species entered for data set [15] is Homo sapiens. Description: Selectivity index, ratio of inhibition of COX1 to inhibition of COX2 by Cayman's COX activity assay. The gist of the method:
(§4)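 COX peroxidase activity measured with a commercial COX activity assay kit (Kulmacz and Lands method), per manufacturer's instructions; % inhibition of COX-1 and COX-2 determined, selectivity expressed as ratio of COX-1 to COX-2 % inhibition.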

For data set [16], the target named is Prostaglandin G/H synthase 1 (Homo sapiens) (UniProt P23219). The data set is described as follows: Inhibition of COX1 by Cayman's COX activity assay. The gist of the method:
as §4

Data set [17] in a line: Lipophilicity, log P of the compound. Format: physicochemical. The settings on record: octanol/water.

Activity calls are given as the source filed them. The rule behind the calls is not given here.

Sequence of Prostaglandin G/H synthase 1 (Homo sapiens) (P23219 whole entry): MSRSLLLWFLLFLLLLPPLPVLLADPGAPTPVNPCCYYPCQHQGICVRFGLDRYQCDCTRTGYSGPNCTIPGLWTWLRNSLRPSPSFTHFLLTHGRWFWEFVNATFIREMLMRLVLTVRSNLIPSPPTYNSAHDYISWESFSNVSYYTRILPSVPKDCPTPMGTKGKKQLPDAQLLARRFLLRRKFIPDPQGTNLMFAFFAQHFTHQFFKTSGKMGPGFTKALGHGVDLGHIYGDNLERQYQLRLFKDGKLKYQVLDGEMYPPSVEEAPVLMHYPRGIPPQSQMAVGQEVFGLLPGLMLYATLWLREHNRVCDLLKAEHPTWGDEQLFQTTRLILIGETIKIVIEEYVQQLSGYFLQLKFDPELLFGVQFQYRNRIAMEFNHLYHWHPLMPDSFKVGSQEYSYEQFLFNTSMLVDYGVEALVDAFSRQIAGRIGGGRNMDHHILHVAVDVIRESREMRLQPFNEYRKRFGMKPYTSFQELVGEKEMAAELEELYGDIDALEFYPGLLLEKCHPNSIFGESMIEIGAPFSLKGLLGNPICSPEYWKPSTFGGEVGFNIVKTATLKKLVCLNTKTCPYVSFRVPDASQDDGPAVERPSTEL

On to `Cc1ccc(-c2cc(C(F)(F)F)nn2-c2ccc(S(N)(=O)=O)cc2)cc1` [CELECOXIB], for which the inhibition in vivo (in general, how much of the control response was suppressed) at 29 µmol/kg in [1] stood at 54%; in data set [5] it was 34%; in data set [6] it was 47%; in [7], 48%. The figures for the Activity result in [2] and in data set [3] were “Toxic” and 6.66%, respectively. For the same molecule, the UI in [4] came to 11.13.

As for `Cc1c(NC(=O)c2nc3c(c(=O)[nH]2)C2CCCN2C(=O)N3c2ccccc2)c(=O)n(-c2ccccc2)n1C` (stereo not drawn), the inhibition in vivo at 29 µmol/kg in [1] worked out at 78%; in data set [13], 63.3%; in data set [5] it was 68%; in data set [6], 78%; in data set [7], 83%. Moreover, the inhibition in vivo at 1 mg/kg in data set [8] came to 30%. For the same molecule, the inhibition in vivo at 2 mg/kg in data set [9] was found to be 48%. For the same molecule, the inhibition in vivo at 4 mg/kg in data set [10] was determined as 78%. In data set [11], the inhibition in vivo at 6 mg/kg came out at 77%. Also, the IC50 in [12] is 6 µmol/kg. In addition, the figures for the Activity result in data set [2] and in data set [3] were “Non-toxic” and 5%, respectively. Further, the writhing inhibition relative to indomethacin (potency %) at 29 µmol/kg in data set [14] stood at 95.7%. Moreover, in data set [4], the UI is given as 7.16. Further, the Ratio in [15] was determined as 1.3. Moreover, the inhibition entry in [16] is “Active”. Besides, the lipophilicity (logP) – broadly, the decadic logarithm of the partition coefficient of the neutral form, usually between octanol and water – in data set [17] stood at 2.09.

For `O=C(O)Cc1nc2c(c(=O)[nH]1)C1CCCN1C(=O)N2c1ccccc1` (stereo not drawn), the inhibition in vivo at 29 µmol/kg in [1] is 77%; in [13] it was 57.6%; in data set [5] it was 70%; in data set [6] it was 72%; in [7], 80%. Moreover, the inhibition in vivo at 1 mg/kg in data set [8] was 20%. In [9], the inhibition in vivo at 2 mg/kg was 40%. Besides, the inhibition in vivo at 4 mg/kg in data set [10] was 64%. Moreover, the inhibition in vivo at 6 mg/kg in [11] came out at 74%. Moreover, in data set [12], the IC50 was 10 µmol/kg. Also, the Activity entry in data set [2] is “Toxic”; in data set [3], 8.33%. The writhing inhibition relative to indomethacin (potency %) at 29 µmol/kg in [14] is 87.2%. In data set [4], the UI is on record as 10.49. The logP in data set [17] came to 0.749.

Consider `COc1ccc2c(c1)c(CC(=O)O)c(C)n2C(=O)c1ccc(Cl)cc1` [INDOMETHACIN], for which the inhibition in vivo at 29 µmol/kg in [1] is 57%; in data set [13], 66.1%; in [5] it was 39%; in data set [6], 47%; in data set [7] it was 51%. Also, the Activity result is “Toxic” in [2] and 10% in [3]. In data set [4], the UI is on record as 14.73.

For the molecule `Cc1cc(-c2ccccc2)nn1C(=O)c1nc2c(c(=O)[nH]1)C1CCCN1C(=O)N2c1ccccc1` (stereo not drawn), the inhibition in vivo at 29 µmol/kg in data set [1] was 78%; in data set [13] it was 39.6%; in data set [5], 65%; in data set [6] it was 59%; in data set [7], 62%. Besides, the inhibition in vivo at 1 mg/kg in [8] is 20%. Also, the inhibition in vivo at 2 mg/kg in data set [9] was 45%. Also, the inhibition in vivo at 4 mg/kg in data set [10] worked out at 65%. The inhibition in vivo at 6 mg/kg in data set [11] stood at 60%. In data set [12], the IC50 turned out to be 8 µmol/kg. For the same molecule, the Activity entry was “Non-toxic” in [2] and 6.66% in [3]. For the same molecule, the writhing inhibition relative to indomethacin (potency %) at 29 µmol/kg in data set [14] amounted to 59.8%. Also, the UI in [4] is reported as 10.94. The Ratio in data set [15] amounted to 1.02. Besides, in data set [16], the inhibition entry was “Active”. The molecule also showed a lipophilicity (logP) in data set [17] of 3.7.

In the case of `CCOC(=O)Cc1nc2c(c(=O)[nH]1)C1CCCN1C(=O)N2c1ccccc1` (stereo not drawn), the inhibition in vivo at 29 µmol/kg was 81% in data set [1]; 70.8% in [13]; 80% in data set [5]; 90% in data set [6]; 89% in [7]. Further, the inhibition in vivo at 1 mg/kg in [8] is 12%. Further, the inhibition in vivo at 2 mg/kg in data set [9] came to 32%. Further, the inhibition in vivo at 4 mg/kg in data set [10] stood at 60%. Also, the inhibition in vivo at 6 mg/kg in [11] was determined as 64%. In addition, the IC50 in [12] is 11 µmol/kg. The Activity entry in data set [2] is listed as “Non-toxic”; in data set [3], 5%. The writhing inhibition relative to indomethacin (potency %) at 29 µmol/kg in [14] was determined as 107%. Further, in [4], the UI was 7. This molecule displayed a logP in data set [17] of 1.53.

On to `NNC(=O)c1nc2c(c(=O)[nH]1)C1CCCN1C(=O)N2c1ccccc1` (stereo not drawn), for which the inhibition in vivo at 29 µmol/kg in data set [1] was determined as 56%; in data set [13] it was 32.2%; in [5], 45%; in [6], 50%; in data set [7], 56%. Also, in [2], the Activity result is on record as “Toxic”. The writhing inhibition relative to indomethacin (potency %) at 29 µmol/kg in data set [14] turned out to be 48.7%. The lipophilicity (logP) in [17] is -0.487.

On to `O=C(NN=C(c1ccccc1)c1ccccc1)c1nc2c(c(=O)[nH]1)C1CCCN1C(=O)N2c1ccccc1` (stereo not drawn), for which the inhibition in vivo at 29 µmol/kg in data set [1] came to 44%; in data set [13], 81.9%; in data set [5], 51%; in [6], 51%; in [7] it was 53%. Also, in [2], the Activity result is reported as “Non-toxic”. The writhing inhibition relative to indomethacin (potency %) at 29 µmol/kg in data set [14] was 124%. Also, the lipophilicity (logP) in [17] is 5.52.

Consider `COc1ccc(/C=N/NC(=O)c2nc3c(c(=O)[nH]2)C2CCCN2C(=O)N3c2ccccc2)cc1O` (stereo not drawn), for which the inhibition in vivo at 29 µmol/kg in [1] amounted to 18%; in [13], 43.8%; in data set [5], 15%; in data set [6], 46%; in data set [7] it was 46%. Besides, in [2], the Activity result is on record as “Non-toxic”. Moreover, the writhing inhibition relative to indomethacin (potency %) at 29 µmol/kg in data set [14] came to 66.2%. In [17], this molecule gave a lipophilicity (logP) of 2.42.
